Measured values as given in ChEMBL document CHEMBL4725435, “Second Generation of Zafirlukast Derivatives with Improved Activity against the Oral Pathogen Porphyromonas gingivalis” (ACS Med Chem Lett, 2020).
Active and inactive are the calls of the source. No cut-off for these calls is given here.

Key:
[1] = Cytotoxicity against hTERT-immortalized human OKF6 cells assessed as reduction in cell density at 10 uM incubated for 24 hrs by trypan blue dye based light inverted microscopic analysis; details: okf6, 24 h
In short: (§1)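 OKF6 cells were imaged by microscopy after 24 h treatment, with derivatives at 10 μM, to judge cell morphology and density from whole-well images. Medium-only and DMSO wells served as negative controls. Staurosporine 8 μM and ZAF 25 μM served as positive controls.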

[2] = system: Porphyromonas gingivalis; assay: Bactericidal activity against Porphyromonas gingivalis 381 assessed as growth inhibition at 1 uM treated for 24 hrs under anaerobic conditions followed by culturing in blood agar plate and measured after 5 days of incubation in an anaerobic chamber by CFU assay relative to control; type: functional, organism-based
In short: (§2)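 P. gingivalis 381 was exposed in media for 24 h at 1, 10 or 100 μM, then grown on blood agar plates for 5 days under anaerobic conditions and counted as CFUs/mL. Percent inhibition = 100 × [CFUs/mL control − CFUs/mL experimental]/CFUs/mL control, versus medium-only bacteria. Six independent replicates per condition for test compounds, 12 for controls (tetracycline 2.81 μM, ZAF 25/50 μM, DMSO).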

[3] = system: Porphyromonas gingivalis; assay: Antibacterial activity against Porphyromonas gingivalis 381 assessed as bacterial growth inhibition at 1 uM treated for 24 hrs by WST1 assay relative to control; type: functional; details: read-out: GI
In short: (§3)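 P. gingivalis 381 read by colorimetric WST-1 after 24 h. Derivatives were tested at 1, 10 and 100 μM. Tetracycline was run at 2.81 μM and ZAF at 25 and 50 μM as positive controls, with DMSO as negative control. Percent growth inhibition is versus medium-only cultures. Derivatives had 6 independent replicates per condition; controls had 36.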

[4] = system: Porphyromonas gingivalis; assay: Bactericidal activity against Porphyromonas gingivalis 381 assessed as growth inhibition at 100 uM treated for 24 hrs under anaerobic conditions followed by culturing in blood agar plate and measured after 5 days of incubation in an anaerobic chamber by CFU assay relative to control; type: functional; details: read-out: GI; in short: as §2
[5] = Cytotoxicity against hTERT-immortalized human OKF6 cells assessed as small and rounded cell morphology at 10 uM incubated for 24 hrs by trypan blue dye based light inverted microscopic analysis; details: okf6, 24 h
In short: (§4)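 Immortalized oral keratinocytes (OKF6/hTERT) were exposed for 24 h to test compounds at 10 μM. Controls were staurosporine at 8 μM or zafirlukast at 25 μM (positive) and medium only or DMSO (negative). Whole-well microscope images were then scored qualitatively for cell density and morphology (size, shape, spacing between cells).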

[6] = Cytotoxicity against hTERT-immortalized human OKF6 cells assessed as cell viability at 1 uM incubated for 24 hrs by Annexin V-FITC/propidium iodide staining based flow cytometric analysis relative to control; details: read-out: Activity
In short: (§5)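 OKF6/hTERT oral keratinocytes were treated for 24 h, then apoptosis and necrosis were assessed by flow cytometry. DMSO served as negative control; staurosporine 8 μM and ZAF 25 μM served as positive controls. Data come from two independent experiments run in duplicate, with at least 10,000 events analysed per condition.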

[7] = Cytotoxicity against hTERT-immortalized human OKF6 cells assessed as cell viability at 10 uM incubated for 24 hrs by Annexin V-FITC/propidium iodide staining based flow cytometric analysis relative to control; details: read-out: Activity; in short: as §5
[8] = system: Aggregatibacter actinomycetemcomitans; assay: Antibacterial activity against Aggregatibacter actinomycetemcomitans JP2 assessed as bacterial growth inhibition at 1 to 100 uM treated for 24 hrs by WST1 assay; type: functional, organism-based; details: dose microM 1-100, time 24.0 hrs
In short: (§6)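 WST-1 colorimetric growth assay across oral bacterial species, 24 h exposure. DMSO as negative control. Positive controls were ZAF at 25 and 50 μM, or penicillin/streptomycin 1X (100 U/mL penicillin, 100 μg/mL streptomycin). Percent growth inhibition is relative to cultures in medium only, averaged from six independent replicates per condition.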

[9] = system: Porphyromonas gingivalis; assay: Antibacterial activity against Porphyromonas gingivalis 381 assessed as bacterial growth inhibition at 100 uM treated for 24 hrs by WST1 assay relative to control; type: functional; details: read-out: GI; in short: as §3
[10] = system: Porphyromonas gingivalis; assay: Antibacterial activity against Porphyromonas gingivalis 381 assessed as bacterial growth inhibition at 10 uM treated for 24 hrs by WST1 assay relative to control; type: functional; details: read-out: GI; in short: as §3
[11] = system: Veillonella parvula; assay: Antibacterial activity against Veillonella parvula ATCC 10790 assessed as bacterial growth inhibition at 1 to 100 uM treated for 24 hrs by WST1 assay; type: functional, organism-based; details: dose microM 1-100, time 24.0 hrs; in short: as §6
[12] = system: Porphyromonas gingivalis; assay: Bactericidal activity against Porphyromonas gingivalis 381 assessed as growth inhibition at 10 uM treated for 24 hrs under anaerobic conditions followed by culturing in blood agar plate and measured after 5 days of incubation in an anaerobic chamber by CFU assay; type: functional, organism-based; in short: as §2
[13] = Cytotoxicity against hTERT-immortalized human OKF6 cells assessed as large and flattened cell morphology at 10 uM incubated for 24 hrs by trypan blue dye based light inverted microscopic analysis; details: okf6, 24 h; in short: as §1
[14] = system: Porphyromonas gingivalis; assay: Antibacterial activity against Porphyromonas gingivalis 381 assessed as bacterial growth inhibition at 2.81 uM treated for 24 hrs by WST1 assay relative to control; type: functional; details: read-out: GI; in short: as §3
[15] = Cytotoxicity against hTERT-immortalized human OKF6 cells assessed as reduction in cell density at 8 uM incubated for 24 hrs by trypan blue dye based light inverted microscopic analysis; details: okf6, 24 h; in short: as §4
[16] = Cytotoxicity against hTERT-immortalized human OKF6 cells assessed as small and rounded cell morphology at 8 uM incubated for 24 hrs by trypan blue dye based light inverted microscopic analysis; details: okf6, 24 h; in short: as §4
[17] = system: Porphyromonas gingivalis; assay: Antibacterial activity against Porphyromonas gingivalis 381 assessed as bacterial growth inhibition at 25 uM treated for 24 hrs by WST1 assay relative to control; type: functional; details: read-out: GI; in short: as §3
[18] = Cytotoxicity against hTERT-immortalized human OKF6 cells assessed as reduction in cell density at 25 uM incubated for 24 hrs by trypan blue dye based light inverted microscopic analysis; details: okf6, 24 h; in short: as §1
[19] = Cytotoxicity against hTERT-immortalized human OKF6 cells assessed as small and rounded cell morphology at 25 uM incubated for 24 hrs by trypan blue dye based light inverted microscopic analysis; details: okf6, 24 h; in short: as §1
[20] = system: Porphyromonas gingivalis; assay: Antibacterial activity against Porphyromonas gingivalis 381 assessed as bacterial growth inhibition at 50 uM treated for 24 hrs by WST1 assay relative to control; type: functional; details: read-out: GI; in short: as §3
[21] = system: Porphyromonas gingivalis; assay: Antibacterial activity against Porphyromonas gingivalis 381 assessed as bacterial growth inhibition at 1 to 100 uM treated for 24 hrs by WST1 assay relative to control; type: functional; in short: as §3
[22] = dose microM 1-100, time 24.0 hrs

SMILES | Activity [1] | inhibition of growth at 1 µM [3] | inhibition of growth at 100 µM [4] | viability at 24 h, 1 µM [6] | viability at 24 h, 10 µM [7] | growth inhibition (GI) [8] | inhibition of growth at 100 µM [9] | inhibition of growth at 10 µM [10] | growth inhibition (GI) [11] | Activity [12] | other results
COc1ccc(Cc2cn(C)c3ccc([N+](=O)[O-])cc23)cc1C(=O)NS(=O)(=O)c1cccc(F)c1 | Toxic | 53% | 100% | 76% | 49% | inactive | 58% | 59% | inactive | Active | Activity [2]: Active; Activity [5]: Toxic
COc1ccc(Cc2cn(C)c3ccccc23)cc1C(=O)NS(=O)(=O)c1ccc2ccccc2c1 | Toxic | – | 100% | 76% | 49% | inactive | 58% | – | inactive | inactive | Activity [13]: Non-Toxic
CN(C)[C@@H]1C(O)=C(C(N)=O)C(=O)[C@@]2(O)C(O)=C3C(=O)c4c(O)cccc4[C@@](C)(O)[C@H]3C[C@@H]12 [TETRACYCLINE] | – | – | – | – | – | – | – | – | – | – | inhibition of growth at 2.81 µM [14]: 51%
COc1ccc(Cc2cn(C)c3ccc([N+](=O)[O-])cc23)cc1C(=O)NS(=O)(=O)c1ccccc1 | – | 0% | – | – | – | – | – | – | – | – | –
CN[C@@H]1C[C@H]2O[C@@](C)([C@@H]1OC)n1c3ccccc3c3c4c(c5c6ccccc6n2c5c31)C(=O)NC4 [STAUROSPORINE] | – | – | – | – | – | – | – | – | – | – | Activity [15]: Toxic; Activity [16]: Toxic
COc1ccc(Cc2cn(C)c3ccc([N+](=O)[O-])cc23)cc1C(=O)NS(=O)(=O)c1ccc([N+](=O)[O-])cc1 | Toxic | 53% | 100% | 76% | 49% | inactive | 58% | 59% | inactive | Active | Activity [2]: Active; Activity [5]: Toxic
COc1ccc(Cc2cn(C)c3ccc([N+](=O)[O-])cc23)cc1C(=O)NS(=O)(=O)c1ccc2ccccc2c1 | – | – | – | – | – | – | 58% | 57% | – | – | –
COc1cc(C(=O)NS(=O)(=O)c2ccccc2C)ccc1Cc1cn(C)c2ccc(NC(=O)OC3CCCC3)cc12 [ZAFIRLUKAST] | – | – | – | – | – | – | – | – | – | – | inhibition of growth at 25 µM [17]: 70%; Activity [18]: Toxic; Activity [19]: Toxic; inhibition of growth at 50 µM [20]: 68%
COc1ccc(Cc2cn(C)c3ccccc23)cc1C(=O)NS(=O)(=O)c1ccc(F)cc1 | Non-Toxic | – | 100% | 76% | 49% | inactive | 58% | 59% | inactive | inactive | Activity [13]: Non-Toxic
COc1ccc(Cc2cn(C)c3ccc([N+](=O)[O-])cc23)cc1C(=O)NS(=O)(=O)c1cccc([N+](=O)[O-])c1 | – | 53% | – | – | – | – | 58% | 59% | – | – | –
COc1ccc(Cc2cn(C)c3ccccc23)cc1C(=O)NS(=O)(=O)c1ccc([N+](=O)[O-])cc1 | – | – | – | – | – | – | – | – | – | – | growth inhibition (GI) ([21]; dose microM 1-100): 0%
COc1ccc(Cc2c[nH]c3ccccc23)cc1C(=O)NS(=O)(=O)c1ccc2ccccc2c1 | – | – | – | – | – | – | – | – | – | – | growth inhibition (GI) [21, 22]: inactive
COc1ccc(Cc2cn(C)c3ccccc23)cc1C(=O)NS(=O)(=O)c1ccccc1C | – | 16% | – | – | – | – | 74% | 56% | – | – | –
COc1ccc(Cc2cn(C)c3ccccc23)cc1C(=O)NS(=O)(=O)c1ccccc1F | – | – | – | – | – | – | 55% | – | – | – | –
COc1ccc(Cc2c[nH]c3ccccc23)cc1C(=O)NS(=O)(=O)c1ccc(F)cc1 | – | – | – | – | – | – | – | – | – | – | growth inhibition (GI) [21, 22]: inactive
COc1ccc(Cc2cn(C)c3ccc([N+](=O)[O-])cc23)cc1C(=O)NS(=O)(=O)c1ccc(F)cc1 | – | – | – | – | – | – | 58% | 59% | – | – | –
COc1ccc(Cc2c[nH]c3ccccc23)cc1C(=O)NS(=O)(=O)c1ccccc1F | – | – | – | – | – | – | – | – | – | – | growth inhibition (GI) [21, 22]: inactive
COc1ccc(Cc2cn(C)c3ccccc23)cc1C(=O)NS(=O)(=O)c1cccc([N+](=O)[O-])c1 | Non-Toxic | 18% | 100% | 76% | 49% | inactive | 58% | 50% | inactive | inactive | Activity [13]: Non-Toxic; growth inhibition (GI) ([21]; dose microM 1-100): 18%
COc1ccc(Cc2cn(C)c3ccc([N+](=O)[O-])cc23)cc1C(=O)NS(=O)(=O)c1ccccc1F | – | 53% | – | – | – | – | 58% | 59% | – | – | –
COc1ccc(Cc2cn(C)c3ccccc23)cc1C(=O)NS(=O)(=O)c1cccc(F)c1 | Non-Toxic | 14% | 100% | 76% | 49% | inactive | 73% | 57% | inactive | inactive | Activity [13]: Non-Toxic
